# Experimental data from different studies.
# Organism: Klebsiella pneumoniae
# Read-out: microbial growth
Compound,test,system,MIC [µg/mL]
CCCCCCC#Cc1cncc(-c2nnc(Sc3ccc([N+](=O)[O-])cc3[N+](=O)[O-])n2C)c1,,,≥ 20
CN[C@@H]1[C@H](O)[C@H](NC)[C@H]2O[C@@]3(O)C(=O)C[C@@H](C)O[C@H]3O[C@@H]2[C@H]1O,broth dilution,ATCC33495,> 200
COC(=O)c1cc(-c2cccc(NC(=O)Nc3cccc(C#N)c3)c2)on1,broth dilution,BAA1705,> 64
CCCCCCCCCC(=O)N[C@@H](Cc1c[nH]c2ccccc12)C(=O)N[C@H](CC(N)=O)C(=O)N[C@@H](CC(=O)O)C(=O)N[C@@H]1C(=O)NCC(=O)N[C@@H](CCCN)C(=O)N[C@@H](CC(=O)O)C(=O)N[C@H](C)C(=O)N[C@@H](CC(=O)O)C(=O)NCC(=O)N[C@H](CO)C(=O)N[C@@H]([C@H](C)CC(=O)O)C(=O)N[C@@H](CC(=O)c2ccccc2N)C(=O)O[C@@H]1C,broth dilution,ATCC10031,> 64
Fc1c(F)c(F)c(-c2c(F)c(F)c(F)c(F)c2F)c(F)c1F,,ATCC13883,> 250
Cc1c(NN=C(C#N)C2=NC(=O)CS2)c(=O)n(-c2ccccc2)n1C,broth dilution,,0.98
COC(=O)c1cc(-c2ccc(OC)c(NC(=O)Nc3ccc(Cl)c(Cl)c3)c2)on1,broth dilution,BAA1705,> 64
CCCCCCC#Cc1cncc(-c2nnc(SCc3cc([N+](=O)[O-])cc([N+](=O)[O-])c3)n2C)c1,,,≥ 20
Fc1c(F)c(F)c(F)c(F)c1F,,ATCC13883,> 250
COC(=O)c1cc(-c2cccc(NC(=O)Nc3ccccc3C)c2)on1,broth dilution,BAA1705,> 64
